Data from ChEMBL document CHEMBL1153953, “Synthesis and pharmacological evaluation of coumarin derivatives as cannabinoid receptor antagonists and inverse agonists” (Bioorg Med Chem, 2009).

Legend:
Cannabinoid receptor 1 = Cannabinoid receptor 1 (Rattus norvegicus, UniProt P20272); assay: Displacement of [3H]CP-55940 from cannabinoid CB1 receptor in rat brain cortical membrane; type: cell membranes
[1] = target: Cannabinoid receptor 1 (Rattus norvegicus) (UniProt P20272); assay: Displacement of [3H]CP-55940 from cannabinoid CB1 receptor in rat brain cortical membrane at 10 uM; type: cell membranes
Sequence of Cannabinoid receptor 1 (Rattus norvegicus) (P20272 whole entry): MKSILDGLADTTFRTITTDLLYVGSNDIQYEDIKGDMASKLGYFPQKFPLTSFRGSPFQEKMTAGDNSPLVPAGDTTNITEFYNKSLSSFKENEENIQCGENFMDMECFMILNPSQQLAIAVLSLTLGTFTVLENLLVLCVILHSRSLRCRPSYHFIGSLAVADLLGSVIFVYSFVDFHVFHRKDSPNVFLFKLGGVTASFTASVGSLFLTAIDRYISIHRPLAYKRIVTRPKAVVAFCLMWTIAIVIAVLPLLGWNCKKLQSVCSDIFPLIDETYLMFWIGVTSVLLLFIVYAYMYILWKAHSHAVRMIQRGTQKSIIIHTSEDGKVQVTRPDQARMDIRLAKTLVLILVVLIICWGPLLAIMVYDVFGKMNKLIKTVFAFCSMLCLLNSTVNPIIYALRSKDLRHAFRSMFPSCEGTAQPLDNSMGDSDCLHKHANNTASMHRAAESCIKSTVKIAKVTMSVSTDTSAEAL
Outline: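 Competition vs 0.5 nM [3H]CP55,940 on rat brain cortical membranes (cortex homogenized in 0.32 M sucrose, differentially centrifuged), 50 µg protein/well, in 50 mM Tris-HCl pH 7.4, 3 mM MgCl2, 0.1% BSA; 2.5% DMSO final; rt, 2 h, started by protein; nonspecific with 10 µM unlabeled CP55,940; GF/C filtration, scintillation counting; ≥3 experiments in triplicate.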

Cannabinoid receptor 2 [2] = target: T1, Cannabinoid receptor 2 (Homo sapiens, UniProt P34972); assay: Displacement of [3H]CP-55940 from human recombinant cannabinoid CB2 receptor expressed in HEK293 cells at 10 uM; type: cell-based
T1 sequence (P34972 whole entry): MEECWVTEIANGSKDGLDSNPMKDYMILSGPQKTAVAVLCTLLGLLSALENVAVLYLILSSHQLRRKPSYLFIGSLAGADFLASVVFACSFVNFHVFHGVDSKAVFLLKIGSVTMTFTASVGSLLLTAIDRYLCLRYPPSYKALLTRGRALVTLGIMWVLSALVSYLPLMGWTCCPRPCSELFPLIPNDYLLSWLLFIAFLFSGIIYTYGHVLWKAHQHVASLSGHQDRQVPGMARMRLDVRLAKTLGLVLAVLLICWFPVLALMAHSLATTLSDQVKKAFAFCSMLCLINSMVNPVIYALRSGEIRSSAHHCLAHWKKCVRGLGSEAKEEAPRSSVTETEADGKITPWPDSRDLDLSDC
Outline: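 Competition vs 0.5 nM [3H]CP55,940 using commercial HEK293 EBNA membranes expressing human CB2, 50 µg protein/well, in 50 mM Tris-HCl pH 7.4, 3 mM MgCl2, 0.1% BSA; 2.5% DMSO final; rt, 2 h, started by protein; nonspecific with 10 µM unlabeled CP55,940; GF/C filtration, scintillation counting; ≥3 experiments in duplicate.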

Cannabinoid receptor 2 [3] = target: T1, Cannabinoid receptor 2; assay: Displacement of [3H]CP-55940 from human recombinant cannabinoid CB2 receptor expressed in HEK293 cells; type: cell-based
[4] = target: Cannabinoid receptor 1 (Rattus norvegicus) (UniProt P20272); assay: Antagonist activity at cannabinoid CB1 receptor in rat brain cortical membrane assessed as effect on GTPgammaS binding at 30 uM by liquid scintillation counting relative to CP-55940; type: functional, cell membranes; design: scale not given: the % may be the effect or the level left
[5] = target: Cannabinoid receptor 1 (Homo sapiens) (UniProt P21554); assay: Inverse agonist activity at human recombinant cannabinoid CB1 receptor expressed in HEK293 cells assessed as decrease in GTPgammaS binding at 30 uM by liquid scintillation counting relative to CP-55940; type: functional, cell-based; design: scale not given: the % may be the effect or the level left
Sequence of Cannabinoid receptor 1 (Homo sapiens) (P21554 whole entry): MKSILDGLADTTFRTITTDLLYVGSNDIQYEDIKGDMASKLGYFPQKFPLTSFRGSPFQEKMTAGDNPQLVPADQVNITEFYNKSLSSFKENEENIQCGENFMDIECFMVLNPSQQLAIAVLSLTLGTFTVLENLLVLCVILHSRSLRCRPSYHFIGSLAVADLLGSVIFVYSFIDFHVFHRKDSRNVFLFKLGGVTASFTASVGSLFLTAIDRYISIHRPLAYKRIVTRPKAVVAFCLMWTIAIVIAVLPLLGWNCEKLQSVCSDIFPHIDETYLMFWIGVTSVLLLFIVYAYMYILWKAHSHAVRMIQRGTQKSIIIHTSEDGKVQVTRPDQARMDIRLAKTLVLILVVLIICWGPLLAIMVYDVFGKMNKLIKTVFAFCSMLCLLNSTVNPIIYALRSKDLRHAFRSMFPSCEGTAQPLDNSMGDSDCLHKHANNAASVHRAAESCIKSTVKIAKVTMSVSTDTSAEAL

Sequence of Cannabinoid receptor 1 (P20272 whole entry): as the sequence (P20272 whole entry) above

| Activity [4] [%] | Activity [5] [%] | SMILES | Ki (Cannabinoid receptor 1) [µM] | Activity [1] [%] | Activity (Cannabinoid receptor 2 [2]) [%] | Ki (Cannabinoid receptor 2 [3]) [µM] |
| --- | --- | --- | --- | --- | --- | --- |
|  |  | O=c1oc2ccccc2cc1Cc1ccccc1 | > 10 | 18 | 28 | > 10 |
|  |  | O=C1C2=Cc3ccccc3OC2CC/C1=C\c1ccccc1O (centres undefined) | 4.9 |  | 37 | > 10 |
|  |  | COc1ccc2cc(C)c(=O)oc2c1 | ≥ 10 | 1 | 2 | ≥ 10 |
|  |  | Cc1cc2cc(I)ccc2oc1=O | > 10 | 12 | 10 | > 10 |
|  |  | Cc1cc2cc(Cl)cc(Br)c2oc1=O | ≥ 10 | 8 | 3 | ≥ 10 |
|  |  | COc1ccccc1Cc1cc2c(ccc3ccccc32)oc1=O | > 10 | 41 |  | 2.06 |
|  |  | COc1cc(C)cc2oc(=O)c(Cc3ccc(C)cc3)cc12 | 9.14 |  |  | 4.76 |
|  |  | COc1cccc2cc(C)c(=O)oc12 | ≥ 10 | 6 | 4 | > 10 |
|  |  | COc1ccc2cc(Cc3ccccc3)c(=O)oc2c1 | > 10 | 31 | 33 | > 10 |
| 2 | -19 | Cc1c(C(=O)NN2CCOCC2)nn(-c2ccc(Cl)cc2Cl)c1-c1ccc(I)cc1 |  |  |  |  |
|  |  | COc1ccccc1Cc1cc2c(OC)cccc2oc1=O | 9.57 |  |  | 3.49 |
|  |  | COc1ccccc1Cc1cc2c(OC)ccc(C)c2oc1=O | 12.3 |  |  | 3.65 |
|  |  | COc1cc(Br)cc2cc(C)c(=O)oc12 | > 10 | 17 | 9 | > 10 |
| -2 | -16 | COc1ccccc1Cc1cc2c(OC)cc(C)cc2oc1=O | 0.738 |  |  | 1.03 |
|  |  | COc1ccc2oc(=O)c(Cc3ccccc3)cc2c1 | ≥ 10 | 8 | 37 | > 10 |
|  |  | Cc1cc2c(C(C)C)ccc(C)c2oc1=O | > 10 | 26 | 0 | > 10 |
| 15 | -21 | O=c1oc2ccc3ccccc3c2cc1Cc1ccccc1 | 4.19 |  | 59 | ≥ 10 |
|  |  | Cc1cc2c(ccc3ccccc32)oc1=O | > 10 | 10 | 2 | ≥ 10 |

| Activity [4] [%] | Activity [5] [%] | SMILES | Ki (Cannabinoid receptor 1) [µM] | Activity [1] [%] | Activity (Cannabinoid receptor 2 [2]) [%] | Ki (Cannabinoid receptor 2 [3]) [µM] |
| --- | --- | --- | --- | --- | --- | --- |
|  |  | COc1cc(C)cc2oc(=O)c(Cc3ccccc3O)cc12 | 1.1 |  |  | 5.24 |
|  |  | O=c1oc2ccc(I)cc2cc1Cc1ccccc1 | > 10 | 31 | 44 | ≥ 10 |
|  |  | COc1ccc2oc(=O)c(C)cc2c1 | > 10 | 15 | 7 | ≥ 10 |
|  |  | COc1cc(C)cc2oc(=O)c(Cc3ccccc3Cl)cc12 | 0.978 |  |  | 1.54 |
|  |  | COc1ccc(Br)c2c1C=C(C(C)=O)C(C)O2 (centres undefined) | > 10 | 34 | 7 | > 10 |
|  |  | COc1cccc2oc(=O)c(Cc3ccccc3)cc12 | 19.1 |  | 28 | > 10 |
|  |  | COc1cc(C)cc2oc(=O)c(Cc3ccc(Cl)cc3)cc12 | 2.08 |  |  | 9.39 |
| 13 | -10 | COc1ccc(Cc2cc3c(OC)cc(C)cc3oc2=O)cc1 | 6.14 |  |  | 5.81 |
|  |  | CC1(C)Oc2c(cccc2-c2ccccc2)C=C1C=O | ≥ 10 | 46 | 3 | > 10 |
|  |  | COc1ccc(Br)c2oc(=O)c(Cc3ccccc3)cc12 | > 10 | 39 | 29 | > 10 |
|  |  | COc1ccccc1Cc1cc2c(C(C)C)ccc(C)c2oc1=O | 6.18 |  |  | 5.67 |
|  |  | CCOC(=O)/C(=C/C=C/c1ccccc1)C(=O)Oc1c(C2SCCS2)ccc2c1C=CC(C)(C)O2 | 1.37 |  | 22 | > 10 |
|  |  | COc1cc(C)cc2oc(=O)c(Cc3ccccc3C)cc12 | 1.17 |  |  | 2.16 |
|  |  | COc1cccc2cc(Cc3ccccc3)c(=O)oc12 | ≥ 10 | 6 | 25 | ≥ 10 |
|  |  | COc1ccc(Cc2cc3c(OC)cc(C)cc3oc2=O)c(OC)c1 | 6.23 |  |  | 2.78 |
|  |  | O=c1oc2ccc([N+](=O)[O-])cc2cc1Cc1ccccc1 | > 10 | 32 | 15 | > 10 |
|  |  | COc1cccc(Cc2cc3c(OC)cc(C)cc3oc2=O)c1 | 4.11 |  |  | 3.37 |

| SMILES | Activity [4] [%] | Activity [5] [%] | Ki (Cannabinoid receptor 1) [µM] | Activity [1] [%] | Activity (Cannabinoid receptor 2 [2]) [%] | Ki (Cannabinoid receptor 2 [3]) [µM] |
| --- | --- | --- | --- | --- | --- | --- |
| COc1cc(C)cc2oc(=O)c(Cc3ccccc3)cc12 | 3 | -8 | 3.46 |  | 45 | ≥ 10 |
| Cc1ccc(C(C)C)c2cc(Cc3ccccc3)c(=O)oc12 | 19 | -9 | 2.76 |  |  | 4.27 |
